Measured values from PubChem BioAssay AID822 (SRMLSC, 2007).

The molecules below were run on HUVEC proliferation, viability ATP luminescence (assay: growth suppression of umbilical vein endothelial cells – cell-based, HUVEC, ATP luminescence, dose response (AID 822);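 note: cells exposed to compound for 72 h before the ATP read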).
Method in brief: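 Material – HUVEC · Amount – 1250 HUVEC cells seeded per well · Medium – EBM plus 2% FBS · Dosing – dose series 0.039 to 20 µM, DMSO 0.2% · Times – 72 h exposure, 37 °C · Detection – ATP luminescence · Read-out basis – % viability and fitted EC50 · Format – collagen-coated plates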

For Cc1cc(C)c2c(c1)SC1=NC(c3ccccc3)(C(F)(F)F)NC(=O)N12 (stereo not drawn), which EC50 is on record?
The EC50 was 8.47 µM.

With O=C(CSc1ccc2c(c1)OCCO2)Nc1ccc(Cl)cn1 as the molecule, how does the EC50 read?
Its EC50 is 5.53 µM.

Which EC50 does the source give for O=C(CN1CCCC1)Nc1ccc(-c2nc3cc(NC(=O)CN4CCCC4)ccc3o2)cc1 here?
The EC50 was 18.9 µM.

Which EC50 does the source give for O=c1[nH]c2ccccc2n1C1CCN(CCCC(c2ccc(F)cc2)c2ccc(F)cc2)CC1 here?
The EC50 was 2.71 µM.

How did the EC50 turn out when Oc1ccccc1-c1cc(-c2ccccc2Cl)[nH]n1 was run?
The EC50 was 12.5 µM.

With O=S1(=O)C=C(Sc2nnc(-c3ccccc3)o2)c2ccccc21 as the molecule, how does the EC50 read?
Its EC50 is 4.25 µM.

Which EC50 does the source give for CCOC(=O)N1CCc2c(sc(NC(=O)c3ccc(S(=O)(=O)N4CCCC4)cc3)c2C#N)C1 here?
Its EC50 is 17.5 µM.

CCN(CC)CCn1c(=N)n(CCOc2ccccc2)c2ccccc21 was tested. Which EC50 did it give?
Its EC50 is 14.2 µM.

With Brc1ccccc1OCCCn1cnc2ccccc21 as the molecule, how does the EC50 read?
Its EC50 is 13.2 µM.

CCCCc1nc2sc3c(SCC(=O)NCc4ccco4)ncnc3c2c2c1CCC2 was tested. Which EC50 did it give?
The EC50 was 13.4 µM.

Which EC50 does the source give for COc1cccc(C(=O)CSc2nnc(-c3cc(OC)cc(OC)c3)o2)c1 here?
Its EC50 is 18.2 µM.

Which EC50 does the source give for O=[N+]([O-])c1cccnc1N1CCC(c2cc(-c3cccc(C(F)(F)F)c3)n[nH]2)CC1 here?
Its EC50 is 10.6 µM.

How did the EC50 turn out when O=C(c1nn2c(C(F)(F)F)cc(-c3ccco3)nc2c1Br)N1CCCc2ccccc21 was run?
The EC50 was 14.8 µM.

With CC(C)c1ccc(C2C3CSCC=C3C(C#N)=C(N)C2(C#N)C#N)cc1 (stereo not drawn) as the molecule, how does the EC50 read?
The EC50 was 4.86 µM.

For O=c1[nH]c2cc3c(cc2cc1C(c1nnnn1Cc1ccccc1)N1CCCCCC1)OCCO3 (stereo not drawn), which EC50 is on record?
Its EC50 is 13.1 µM.

For CCc1ccc(-c2nc(CN3CCC(C(=O)NCc4ccc(F)cc4)CC3)c(C)o2)cc1, which EC50 is on record?
The EC50 was 5.89 µM.

For Cc1ccc(-c2nc3cccnc3o2)cc1NC(=O)COc1ccc(C(C)(C)C)cc1, which EC50 is on record?
Its EC50 is 9 µM.

Which EC50 does the source give for COC(=O)C1=C(C)N=c2s/c(=C3\C(=O)Nc4ccccc43)c(=O)n2C1c1ccccc1 (stereo not drawn) here?
The EC50 was 6.31 µM.

Which EC50 does the source give for CC1CC(C)(C)CC2(C1)NC(=S)N(c1ccccc1)N2 (stereo not drawn) here?
Its EC50 is 12.3 µM.

How did the EC50 turn out when O=C(COc1ccc(Cl)cc1)Nc1ccccc1C(=O)NCc1ccco1 was run?
Its EC50 is 16.4 µM.

How did the EC50 turn out when COCCCn1[nH]c2c3c(ccc2c1=O)C(=O)c1ccccc1C3=O was run?
The EC50 was 4.66 µM.

With CCCCn1c(SCC(=O)Nc2cc(NC(=O)c3ccco3)ccc2C)nc2ccccc2c1=O as the molecule, how does the EC50 read?
Its EC50 is 12.2 µM.

How did the EC50 turn out when CCCCN(Cc1ccco1)C(=O)c1cc2c(=O)[nH]c3ccc(C)cc3c2s1 was run?
The EC50 was 4.57 µM.

Which EC50 does the source give for Cc1ccc(-n2c(SCC(=O)Nc3ccc4c(c3)OCO4)nnc2-c2cccs2)cc1 here?
Its EC50 is 8.21 µM.

Cc1cc(S(=O)(=O)N2CCN(Cc3ccc4c(c3)OCO4)CC2)cc(C)c1N1CCCC1=O was tested. Which EC50 did it give?
Its EC50 is 18.3 µM.

For CCc1cc(-c2n[nH]c(C)c2Oc2ccc(C(C)C)cc2)c(O)cc1O, which EC50 is on record?
Its EC50 is 6.36 µM.

Which EC50 does the source give for O=C(Nc1ccc(N2CCOCC2)cc1)Nc1ccc2nc(-c3ccco3)c(-c3ccco3)nc2c1 here?
Its EC50 is 7.18 µM.

COC(=O)C1=C(O)/C(=C\c2ccc(CNC(=O)C(=O)Nc3ccc(C)cc3)o2)N=C1C was tested. Which EC50 did it give?
Its EC50 is 19.4 µM.

Which EC50 does the source give for CCOC(=O)c1ccc(NC(=O)CCc2nc(-c3cccc(C)c3)no2)cc1 here?
The EC50 was 19.2 µM.

For Cc1ccc(-c2csc3ncnc(Sc4nnc(CN5CCCCCC5=O)o4)c23)cc1, which EC50 is on record?
The EC50 was 5.55 µM.

Which EC50 does the source give for Cc1cc(C)n(-c2nc(SCC(=O)N3CCCC3)c3c4c(sc3n2)CCCC4)n1 here?
Its EC50 is 19.4 µM.

Which EC50 does the source give for Cc1coc2c(O)cc3c(c12)OC1(N2CCCCC2)C(=O)NCCCC31 (stereo not drawn) here?
Its EC50 is 7.41 µM.

With COc1ccc2c(c1)c1nc3ccccc3nc1n2CC(=O)OC(C)C as the molecule, how does the EC50 read?
The EC50 was 11.3 µM.

With CCc1cc(-c2[nH]ncc2-c2ccc3c(c2)OCO3)c(O)cc1O as the molecule, how does the EC50 read?
Its EC50 is 7.97 µM.

Which EC50 does the source give for O=C1Nc2ccccc2/C1=C/C(=O)c1cccs1 here?
The EC50 was 7.52 µM.

Which EC50 does the source give for COc1ccc(C(C[N+](=O)[O-])c2c(-c3ccccc3)cc3ccccn23)cc1 (stereo not drawn) here?
The EC50 was 11.1 µM.

Which EC50 does the source give for Cc1nn(Cc2ccc(Cl)c(Cl)c2)c(C)c1NC(=O)c1cc(-c2ccc3c(c2)OCO3)on1 here?
Its EC50 is 1.35 µM.

How did the EC50 turn out when COc1ccc(Cc2nc(C(=O)Nc3ccc(Cl)cc3)cs2)cc1 was run?
Its EC50 is 19.9 µM.

How did the EC50 turn out when COc1ccc(C(=O)C(CN2CCOCC2)c2ccccc2)cc1 (stereo not drawn) was run?
The EC50 was 11.7 µM.

Nc1c(C(=O)C2CC2)sc2nc(-c3cccs3)cc(C(F)(F)F)c12 was tested. Which EC50 did it give?
The EC50 was 8.07 µM.

O=C(c1ccc(F)cc1)C(CN1CCOCC1)c1ccccc1 (stereo not drawn) was tested. Which EC50 did it give?
Its EC50 is 5.11 µM.

Cc1cccc2c1N(CCCOc1ccc(C(C)(C)C)cc1)C(=O)C2=O was tested. Which EC50 did it give?
The EC50 was 9.1 µM.

How did the EC50 turn out when Cc1cc(NC(c2cccnc2)c2ccc3cccnc3c2O)no1 (stereo not drawn) was run?
Its EC50 is 6.36 µM.

For O=C(/C=C/c1ccc(Cl)cc1)c1cccnc1, which EC50 is on record?
Its EC50 is 17.2 µM.

O=C(CCN1CCN(Cc2ccccc2)CC1)Nc1ccc(OCc2ccccc2)cc1 was tested. Which EC50 did it give?
Its EC50 is 14.1 µM.

Which EC50 does the source give for CCCCOc1ccc(C(=O)C(CN2CCOCC2)c2ccccc2)cc1 (stereo not drawn) here?
Its EC50 is 3.08 µM.

With O=C(CSc1nnc(-c2ccccc2O)o1)Oc1ccc(OCc2ccccc2)cc1 as the molecule, how does the EC50 read?
Its EC50 is 10.1 µM.

For Cc1ccc(C(=O)Nc2ncc(Cc3ccc(F)cc3)s2)o1, which EC50 is on record?
The EC50 was 0.277 µM.

Which EC50 does the source give for Cc1nc2c(-c3ccccc3)c(C)[nH]n2c(=O)c1Cl here?
Its EC50 is 10.5 µM.

Which EC50 does the source give for COc1c(F)c(F)c(C(=O)Nc2ccc(N3CCN(Cc4ccccc4)CC3)cc2)c(F)c1F here?
Its EC50 is 10.9 µM.

With N=c1c2c(ncn1CCN1CCOCC1)Oc1ccc3ccccc3c1C2c1ccccc1 (stereo not drawn) as the molecule, how does the EC50 read?
The EC50 was 11.9 µM.

O=C(Nc1ccccc1)c1cccc(-c2nnc(-c3ccccc3)o2)c1 was tested. Which EC50 did it give?
The EC50 was 10.6 µM.

Which EC50 does the source give for CNC(=O)c1ccc(-c2sc3nc(N4CCOCC4)c4c(c3c2N)CCCC4)o1 here?
Its EC50 is 10.5 µM.
